Active and inactive are the calls of the source. The rule behind the calls is not given here.
Tests used:
[1] = Antiproliferative activity against human MEC1 cells after 72 hrs by Celltiter-Glo assay; format: functional; details: MEC1, 72 h
How it was run: (§1)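 Cells seeded at 3000/well in 96-well plates, exposed to serially diluted compound for 72 h at 37 °C, 5% CO2. Viability read by CellTiter-Glo luminescence and normalized to DMSO control. GI50 derived from curve fit, mean of three independent measurements. Culture media: DMEM/10% FBS for adherent lines; IMDM for MV4-11 and MEC-1/2; RPMI 1640 for suspension lines and CHL.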

MOLM-13 = assay: Antiproliferative activity against human MOLM13 cells after 72 hrs by Celltiter-Glo assay; format: functional; details: MOLM-13, 72 h; how it was run: as §1
OCI-AML-3 = assay: Antiproliferative activity against human OCI-AML3 cells after 72 hrs by Celltiter-Glo assay; format: functional; details: OCI-AML-3, 72 h; how it was run: as §1
[2] = target: Cyclin-dependent kinase 9 (Homo sapiens, UniProt P50750); assay: Inhibition of CDK9 in human HL60 cells assessed as decrease in phosphorylation at Thr 186 residues up to 3 uM after 2 hrs by immunoblotting analysis; format: cell-based
[3] = AUC (0 to t) in mouse at 10 mg/kg, po by LC-MS/MS analysis; format: ADME, organism-based; details: in vivo
How it was run: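 Non-compartmental PK. Male SD rats 190-210 g, mice and beagle dogs acclimatized one week, fasted 12 h with water, split into iv and po groups (mice 48, rats 6, dogs 6). iv 3/3/2 mg/kg (mice/rats/dogs); po 10/20/10 mg/kg; vehicle DMSO in 5% glucose water. Blood at 2 or 5 to 720 min; plasma protein-precipitated with methanol, caffeine internal standard, LC-MS/MS.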

[4] = MRT (0 to t) in mouse at 10 mg/kg, po by LC-MS/MS analysis; format: ADME, organism-based; details: in vivo
MV4-11 = assay: Antitumor activity against human MV4-11 cells xenografted in nu/nu mouse assessed as tumor growth inhibition at 10 to 30 mg/kg, po administered via gavage for 2 weeks measured every day during compound dosing; format: functional, organism-based
How it was run: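 Female nu/nu mice, five weeks old, implanted subcutaneously in the right flank with 5 million MV4-11 cells in PBS/Matrigel 1:1. Daily oral gavage in 0.5% methylcellulose/0.4% Tween80 started at tumor volume 200–400 mm³, 10, 20 or 30 mg/kg/day or vehicle, 5 mice per group. Tumor volume (W²×L)/2 and body weight measured daily; mean ± SEM.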

[5] = test system: Tyrosine-protein kinase ABL1 (Homo sapiens), P00519 [Y253F]; assay: Binding affinity to human phosphorylated ABL1 Y253F mutant (S229 to K512 residues) expressed in mammalian expression system assessed as remaining unbound target protein level at 1000 nM by Kinomescan method relative to control
How it was run: (§2)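 Single-point competition binding screen across a panel of 468 kinases and mutants, with the inhibitor at 1 μM. Binding is read out as percent of a DMSO control, and targets below 1 percent control were classed as strong binders.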

[6] = target: Bone morphogenetic protein receptor type-1B (Homo sapiens) (UniProt O00238); assay: Binding affinity to wild-type human partial length BMPR1B (D178 to L502 residues) expressed in mammalian expression system assessed as remaining unbound target protein level at 1000 nM by Kinomescan method relative to control
[7] = target: Calcium/calmodulin-dependent protein kinase type II subunit gamma (Homo sapiens) (UniProt Q13555); assay: Binding affinity to wild-type human partial length CAMK2G (R9 to A303 residues) expressed in bacterial expression system assessed as remaining unbound target protein level at 1000 nM by Kinomescan method relative to control
How it was run: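 KINOMEscan competition binding profile across a panel of 468 kinases and mutants, with the inhibitor tested at a single concentration of 1 μM. Binding is reported as percent of control, meaning signal relative to a DMSO control.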

[8] = target: Mitogen-activated protein kinase 3 (Homo sapiens) (UniProt P27361); assay: Binding affinity to wild-type human full length ERK1 (M1 to P379 residues) expressed in bacterial expression system assessed as remaining unbound target protein level at 1000 nM by Kinomescan method relative to control; how it was run: as §2
[9] = target: Mitogen-activated protein kinase 7 (Homo sapiens) (UniProt Q13164); assay: Binding affinity to wild-type human partial length ERK5 (M1 to A409 residues) expressed in bacterial expression system assessed as remaining unbound target protein level at 1000 nM by Kinomescan method relative to control
[10] = test system: Receptor-type tyrosine-protein kinase FLT3 (Homo sapiens), P36888 [UNDEFINED MUTATION]; assay: Binding affinity to human partial length FLT3 ITD/F691L double mutant expressed in bacterial expression system assessed as remaining unbound target protein level at 1000 nM by Kinomescan method relative to control
How it was run: (§3)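 KINOMEscan competition-binding profiling across the panel of 468 kinases and mutants, with inhibitor tested at 1 μM. Binding is expressed as percent of control, with DMSO as the reference control.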

[11] = target: Serine/threonine-protein kinase LATS2 (Homo sapiens) (UniProt Q9NRM7); assay: Binding affinity to wild-type human partial length LATS2 (Q641 to V1088 residues) expressed in mammalian expression system assessed as remaining unbound target protein level at 1000 nM by Kinomescan method relative to control
[12] = target: Tyrosine-protein kinase Lyn (Homo sapiens) (UniProt P07948); assay: Binding affinity to wild-type human partial length LYN (C219 to Q511 residues) expressed in bacterial expression system assessed as remaining unbound target protein level at 1000 nM by Kinomescan method relative to control
How it was run: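 KINOMEscan binding panel of 468 kinases/mutants. Inhibitor was tested at a single concentration of 1 μM. Binding is reported as percent of control, defined relative to a DMSO control.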

[13] = target: MAP kinase-interacting serine/threonine-protein kinase 2 (Homo sapiens) (UniProt Q9HBH9); assay: Binding affinity to wild-type human partial length MKNK2 (G63 to S388 residues) expressed in mammalian expression system assessed as remaining unbound target protein level at 1000 nM by Kinomescan method relative to control
[14] = target: Macrophage-stimulating protein receptor (Homo sapiens) (UniProt Q04912); assay: Binding affinity to wild-type human partial length MST1R (I1057 to L1363 residues) expressed in bacterial expression system assessed as remaining unbound target protein level at 1000 nM by Kinomescan method relative to control
[15] = test system: Phosphatidylinositol 4,5-bisphosphate 3-kinase catalytic subunit alpha isoform (Homo sapiens), P42336 [I800L]; assay: Binding affinity to human partial length PIK3CA I800L mutant (R108 to N1068 residues) expressed in mammalian expression system assessed as remaining unbound target protein level at 1000 nM by Kinomescan method relative to control; how it was run: as §3
[16] = target: Protein kinase C iota type (Homo sapiens) (UniProt P41743); assay: Binding affinity to wild-type human partial length PRKCI (H215 to V587 residues) expressed in mammalian expression system assessed as remaining unbound target protein level at 1000 nM by Kinomescan method relative to control
[17] = target: Serine/threonine-protein kinase tousled-like 2 (Homo sapiens) (UniProt Q86UE8); assay: Binding affinity to wild-type human partial length TLK2 (E424 to N749 residues) expressed in bacterial expression system assessed as remaining unbound target protein level at 1000 nM by Kinomescan method relative to control

Chain of Tyrosine-protein kinase Lyn (Homo sapiens) (P07948 2-512 limits assumed): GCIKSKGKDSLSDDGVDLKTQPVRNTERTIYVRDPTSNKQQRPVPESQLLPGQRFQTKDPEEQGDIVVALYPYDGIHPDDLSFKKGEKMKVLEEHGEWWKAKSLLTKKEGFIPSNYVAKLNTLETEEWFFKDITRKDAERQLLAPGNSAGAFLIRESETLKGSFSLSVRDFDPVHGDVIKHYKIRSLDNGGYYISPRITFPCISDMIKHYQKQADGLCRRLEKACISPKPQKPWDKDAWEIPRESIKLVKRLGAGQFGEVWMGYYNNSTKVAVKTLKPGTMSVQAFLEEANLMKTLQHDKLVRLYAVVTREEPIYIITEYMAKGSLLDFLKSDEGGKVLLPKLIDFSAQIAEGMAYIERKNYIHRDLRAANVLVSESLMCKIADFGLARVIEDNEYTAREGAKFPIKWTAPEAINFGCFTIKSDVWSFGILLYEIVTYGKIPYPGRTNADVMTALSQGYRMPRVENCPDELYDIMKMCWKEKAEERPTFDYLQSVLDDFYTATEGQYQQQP
Chain of Protein kinase C iota type (Homo sapiens) (P41743 whole entry, the tested form may be a part): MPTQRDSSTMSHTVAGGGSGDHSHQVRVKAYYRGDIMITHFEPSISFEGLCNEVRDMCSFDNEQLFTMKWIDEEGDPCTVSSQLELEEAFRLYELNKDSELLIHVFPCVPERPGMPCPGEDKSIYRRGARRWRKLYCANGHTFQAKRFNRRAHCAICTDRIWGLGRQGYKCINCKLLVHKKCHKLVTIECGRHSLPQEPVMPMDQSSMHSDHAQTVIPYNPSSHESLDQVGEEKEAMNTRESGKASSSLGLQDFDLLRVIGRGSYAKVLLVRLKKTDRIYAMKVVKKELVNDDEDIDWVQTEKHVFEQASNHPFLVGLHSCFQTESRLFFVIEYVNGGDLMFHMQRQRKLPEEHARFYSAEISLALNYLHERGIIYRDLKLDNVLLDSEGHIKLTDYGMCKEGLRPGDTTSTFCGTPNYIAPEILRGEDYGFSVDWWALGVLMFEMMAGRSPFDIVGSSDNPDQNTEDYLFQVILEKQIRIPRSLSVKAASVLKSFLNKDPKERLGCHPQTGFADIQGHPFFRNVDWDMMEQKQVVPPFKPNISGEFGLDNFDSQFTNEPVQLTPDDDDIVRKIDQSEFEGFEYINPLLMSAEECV
Chain of MAP kinase-interacting serine/threonine-protein kinase 2 (Homo sapiens) (Q9HBH9 whole entry, looked up, the tested form may be a part): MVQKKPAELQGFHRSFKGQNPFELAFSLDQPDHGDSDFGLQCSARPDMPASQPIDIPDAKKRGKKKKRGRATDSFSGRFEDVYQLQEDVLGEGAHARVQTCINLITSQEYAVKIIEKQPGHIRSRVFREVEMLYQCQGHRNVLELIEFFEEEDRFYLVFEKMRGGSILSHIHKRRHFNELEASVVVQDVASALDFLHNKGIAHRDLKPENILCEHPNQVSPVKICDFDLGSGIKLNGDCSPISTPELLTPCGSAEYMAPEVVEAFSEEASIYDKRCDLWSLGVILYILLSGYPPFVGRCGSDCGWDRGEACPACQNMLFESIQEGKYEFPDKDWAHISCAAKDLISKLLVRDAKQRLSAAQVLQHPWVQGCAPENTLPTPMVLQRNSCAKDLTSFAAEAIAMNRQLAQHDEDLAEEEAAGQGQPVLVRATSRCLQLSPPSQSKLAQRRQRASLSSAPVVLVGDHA
Chain of Receptor-type tyrosine-protein kinase FLT3 (Homo sapiens), P36888 [UNDEFINED MUTATION] (P36888 whole entry, looked up, stated change not applied): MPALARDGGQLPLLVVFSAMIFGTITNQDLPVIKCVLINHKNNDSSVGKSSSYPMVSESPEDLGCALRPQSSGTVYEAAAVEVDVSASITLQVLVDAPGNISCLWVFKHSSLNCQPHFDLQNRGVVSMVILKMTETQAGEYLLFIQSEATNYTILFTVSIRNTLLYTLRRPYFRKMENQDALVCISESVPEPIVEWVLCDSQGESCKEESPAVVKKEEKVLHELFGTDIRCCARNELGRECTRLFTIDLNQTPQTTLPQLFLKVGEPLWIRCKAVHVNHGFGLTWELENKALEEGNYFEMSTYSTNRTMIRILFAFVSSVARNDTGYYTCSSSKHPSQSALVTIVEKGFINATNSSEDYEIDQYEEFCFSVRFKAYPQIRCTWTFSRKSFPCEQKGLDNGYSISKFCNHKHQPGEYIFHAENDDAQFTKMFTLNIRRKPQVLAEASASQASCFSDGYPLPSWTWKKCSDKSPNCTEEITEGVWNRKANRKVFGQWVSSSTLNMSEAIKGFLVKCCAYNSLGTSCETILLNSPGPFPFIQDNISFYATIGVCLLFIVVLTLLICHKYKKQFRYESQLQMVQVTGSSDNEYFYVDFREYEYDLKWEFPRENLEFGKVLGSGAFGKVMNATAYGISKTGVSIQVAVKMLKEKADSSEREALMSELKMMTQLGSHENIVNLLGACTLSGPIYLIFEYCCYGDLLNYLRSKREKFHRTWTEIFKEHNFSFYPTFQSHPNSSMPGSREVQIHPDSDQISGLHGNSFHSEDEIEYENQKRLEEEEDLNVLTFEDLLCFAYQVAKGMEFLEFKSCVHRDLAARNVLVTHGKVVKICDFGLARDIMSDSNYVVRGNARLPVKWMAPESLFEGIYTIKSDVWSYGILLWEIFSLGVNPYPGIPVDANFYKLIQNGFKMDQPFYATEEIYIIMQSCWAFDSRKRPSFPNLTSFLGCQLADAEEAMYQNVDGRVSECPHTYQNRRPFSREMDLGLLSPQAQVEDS
Chain of Bone morphogenetic protein receptor type-1B (Homo sapiens) (O00238 whole entry, the tested form may be a part): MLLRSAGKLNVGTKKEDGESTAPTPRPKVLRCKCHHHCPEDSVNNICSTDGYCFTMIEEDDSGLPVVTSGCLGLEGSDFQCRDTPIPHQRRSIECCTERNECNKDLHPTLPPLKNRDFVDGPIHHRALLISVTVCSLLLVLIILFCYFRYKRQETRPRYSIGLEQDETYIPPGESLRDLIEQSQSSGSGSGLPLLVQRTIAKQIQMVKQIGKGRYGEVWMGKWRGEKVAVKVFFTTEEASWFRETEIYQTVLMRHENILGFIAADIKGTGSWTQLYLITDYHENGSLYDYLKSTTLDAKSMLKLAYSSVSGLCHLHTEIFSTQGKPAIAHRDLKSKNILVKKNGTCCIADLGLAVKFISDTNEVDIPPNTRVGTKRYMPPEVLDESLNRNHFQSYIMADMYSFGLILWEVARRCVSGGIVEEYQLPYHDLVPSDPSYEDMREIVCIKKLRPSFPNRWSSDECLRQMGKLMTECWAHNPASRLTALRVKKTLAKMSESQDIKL
Chain of Mitogen-activated protein kinase 7 (Homo sapiens) (Q13164 2-816 limits assumed): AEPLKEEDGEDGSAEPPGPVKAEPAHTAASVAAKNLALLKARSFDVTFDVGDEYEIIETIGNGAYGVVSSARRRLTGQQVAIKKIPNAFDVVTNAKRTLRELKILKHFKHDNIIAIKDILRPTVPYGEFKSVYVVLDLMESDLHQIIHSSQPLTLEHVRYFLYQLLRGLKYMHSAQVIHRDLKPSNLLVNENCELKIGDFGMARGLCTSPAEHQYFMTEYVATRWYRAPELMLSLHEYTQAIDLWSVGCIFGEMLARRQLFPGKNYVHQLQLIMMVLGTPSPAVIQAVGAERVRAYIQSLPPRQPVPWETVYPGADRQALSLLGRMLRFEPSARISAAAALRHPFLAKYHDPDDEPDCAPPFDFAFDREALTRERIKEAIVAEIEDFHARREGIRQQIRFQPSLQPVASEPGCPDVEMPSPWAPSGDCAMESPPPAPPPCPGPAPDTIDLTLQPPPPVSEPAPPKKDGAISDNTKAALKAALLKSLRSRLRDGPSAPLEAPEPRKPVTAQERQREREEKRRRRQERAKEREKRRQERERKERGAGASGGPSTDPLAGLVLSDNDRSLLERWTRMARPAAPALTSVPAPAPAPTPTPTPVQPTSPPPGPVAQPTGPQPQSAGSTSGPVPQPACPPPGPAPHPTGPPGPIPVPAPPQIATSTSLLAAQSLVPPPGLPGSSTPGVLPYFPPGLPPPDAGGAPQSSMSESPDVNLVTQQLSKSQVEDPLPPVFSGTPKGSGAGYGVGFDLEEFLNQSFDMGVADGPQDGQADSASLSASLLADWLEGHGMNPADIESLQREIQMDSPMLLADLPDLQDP
Chain of Calcium/calmodulin-dependent protein kinase type II subunit gamma (Homo sapiens) (Q13555 whole entry, the tested form may be a part): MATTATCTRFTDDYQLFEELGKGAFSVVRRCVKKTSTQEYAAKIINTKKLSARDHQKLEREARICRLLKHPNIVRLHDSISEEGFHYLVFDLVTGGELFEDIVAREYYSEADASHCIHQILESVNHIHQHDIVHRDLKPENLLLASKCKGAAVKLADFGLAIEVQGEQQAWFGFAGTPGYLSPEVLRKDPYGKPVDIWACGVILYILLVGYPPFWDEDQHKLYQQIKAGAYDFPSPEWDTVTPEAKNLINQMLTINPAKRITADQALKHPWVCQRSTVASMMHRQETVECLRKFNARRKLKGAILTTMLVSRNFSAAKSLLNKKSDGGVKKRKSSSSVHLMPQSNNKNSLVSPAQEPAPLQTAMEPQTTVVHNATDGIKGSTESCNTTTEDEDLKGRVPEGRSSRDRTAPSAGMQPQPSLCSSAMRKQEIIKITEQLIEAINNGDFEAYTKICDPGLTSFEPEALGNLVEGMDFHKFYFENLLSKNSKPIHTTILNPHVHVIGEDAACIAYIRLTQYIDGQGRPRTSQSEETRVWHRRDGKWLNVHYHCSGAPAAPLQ
Chain of Mitogen-activated protein kinase 3 (Homo sapiens) (P27361 whole entry, the tested form may be a part): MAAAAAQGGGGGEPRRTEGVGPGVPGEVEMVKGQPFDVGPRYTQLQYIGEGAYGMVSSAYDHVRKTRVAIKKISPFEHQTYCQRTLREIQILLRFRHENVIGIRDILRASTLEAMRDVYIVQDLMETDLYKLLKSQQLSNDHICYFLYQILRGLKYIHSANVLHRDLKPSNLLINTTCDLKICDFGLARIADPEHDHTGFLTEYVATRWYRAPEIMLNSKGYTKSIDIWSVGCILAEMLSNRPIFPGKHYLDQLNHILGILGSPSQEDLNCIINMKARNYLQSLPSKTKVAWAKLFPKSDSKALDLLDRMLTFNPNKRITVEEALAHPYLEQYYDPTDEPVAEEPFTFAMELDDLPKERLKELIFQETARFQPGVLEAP

COCCN[C@H]1CC[C@H](Nc2cc(-c3csc(NCC4(C#N)CCOCC4)n3)c(Cl)cn2)CC1
GI50 [1]: 11 to 37 nM
GI50 (MOLM-13): 12 nM
GI50 (OCI-AML-3): 6.6 nM
inhibition [2]: inactive
AUC(0-t) [3]: 591 ng·h/mL
MRT last [4]: 3.24 h
TGI (MV4-11): Active
Activity [5]: 87%
Activity [6]: 84%
Activity [7]: 99%
Activity [8]: 90%
Activity [9]: 88%
Activity [10]: 75%
Activity [11]: 84%
Activity [12]: 86%
Activity [13]: 97%
Activity [14]: 92%
Activity [15]: 90%
Activity [16]: 100%
Activity [17]: 99%

Reference: ChEMBL document CHEMBL4261600 (Eur J Med Chem, 2018)
